Experimental data from ChEMBL document CHEMBL5252538, “β-Lactam analogues of combretastatin A-4 prevent metabolic inactivation by glucuronidation in chemoresistant HT-29 colon cancer cells” (Eur J Med Chem, 2017).
Calls of active or inactive are those of the source. The rule behind the calls is not given here.

How the values were obtained:
HT-29 [1] = experiment: Induction of cell cycle arrest in human HT-29 cells assessed as accumulation of cells in sub-G1 phase at 0.5 uM incubated for 72 hrs by RNase/PI staining based flow cytometry analysis (reference value: 6%); type: functional
In short: (§1)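 HT-29 treated with vehicle (0.1% ethanol v/v) or compound at 0.5 µM for 24, 48 and 72 h. Adherent plus detached cells collected, fixed overnight in ice-cold 70% ethanol at −20 °C, stained with PI (50 µg/mL) plus RNase A (50 µg/mL) 30 min at 37 °C. 10,000 cells analysed by flow cytometry at 488 nm; sub-G1, G0/G1, G2/M gated on DNA content; mean of three experiments.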

MCF7 [2] = experiment: Antiproliferative activity against […] human MCF7 cells assessed as inhibition of cell growth incubated for 72 hrs by alamar blue assay; type: functional, cell-based; details: MCF7, 72 h
In short: (§2)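 Cells seeded 24 h before treatment (HL-60 4 × 10⁴, MCF-7 5 × 10³ per well), then given medium, vehicle (1% ethanol v/v) or serial dilutions (eight concentrations) for 72 h. Alamar Blue (10% v/v) added for 3–5 h at 37 °C in the dark, fluorescence read at ex 530/em 590 nm. Viability expressed relative to vehicle (100%), IC50 from dose–response curves; three experiments in triplicate.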

HL-60 [3] = experiment: Antiproliferative activity against […] human HL-60 cells assessed as inhibition of cell growth incubated for 72 hrs by alamar blue assay; type: functional, cell-based; details: HL-60, 72 h; in short: as §2
HT-29 [4] = experiment: Antiproliferative activity against combretastatin A-4 resistant human HT-29 cells assessed as inhibition of cell growth incubated for 72 hrs by SRB assay; type: functional, cell-based; details: HT-29, 72 h
In short: (§3)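 HT-29 (DMEM Glutamax, 10% FBS) seeded at 1 × 10⁴ cells/well, treated after 24 h with vehicle (1% ethanol v/v) or serial dilutions (eight concentrations) for 72 h; viability measured by sulforhodamine B protocol. Percent viability relative to vehicle control, IC50 from dose–response curves; mean of three experiments in triplicate.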

HT-29 [5] = experiment: Induction of cell cycle arrest in human HT-29 cells assessed as accumulation of cells at G2/M phase at 0.5 uM incubated for 72 hrs by RNase/PI staining based flow cytometry analysis relative to control; type: functional; in short: as §1
HT-29 [6] = experiment: Induction of cell cycle arrest in human HT-29 cells assessed as reduction in cells in G0 phase at 0.5 uM incubated for 72 hrs by RNase/PI staining based flow cytometry analysis; type: functional; in short: as §1
HT-29 [7] = experiment: Induction of cell cycle arrest in human HT-29 cells assessed as reduction in cells in S phase at 0.5 uM incubated for 72 hrs by RNase/PI staining based flow cytometry analysis; type: functional; in short: as §1
Tubulin (Homo sapiens) [8] = target: T1, Tubulin (Homo sapiens) (UniProt P68371+Q9H4B7+P0DPH7+P68366+Q13509+Q71U36+P04350+Q3ZCM7+P07437+P68363+Q9BQE3+Q6PEY2+Q13885+Q9BVA1+Q9BUF5); experiment: Induction of microtubule disruption in human HT-29 cells assessed as complete loss of microtubule structure incubated for 16 hrs by immunofluorescence based confocal microscopic analysis; type: cell-based
In short: (§4)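 Fixed in 4% paraformaldehyde, permeabilised in 0.5% Triton X-100, blocked in 5% BSA, stained with anti-α-tubulin-FITC (DM1A, 1:100, 2 h) and Alexa Fluor 488, DAPI counterstain; confocal imaging, three occasions.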

Tubulin (Homo sapiens) [9] = target: T1, Tubulin (Homo sapiens); experiment: Induction of microtubule disruption in human HT-29 cells assessed as appearance of multiple micronucleus incubated for 16 hrs by immunofluorescence based confocal microscopic analysis; type: cell-based; in short: as §4
Tubulin (Bos taurus) = Tubulin (Bos taurus) (UniProt Q6B856+Q862L2+Q862F3); experiment: Inhibition of bovine tubulin polymerisation assessed as fold reduction in Vmax at 10 uM measured every 30 secs for 30 mins by spectrophotometric method relative to control; type: protein assay
[10] = system: Panel NCI-60 (60 carcinoma cell lines); experiment: Antiproliferative activity against human panel NCI-60 (60 carcinoma cell lines) assessed as inhibition of cell growth at 10 uM incubated for 72 hrs by SRB assay; type: functional, cell-based
[11] = Stability in phosphate buffer at pH 7.4 assessed as half life at 30 ug/ml measured for 24 hrs by analytical HPLC analysis; type: physicochemical; details: dose 30 µg/ml
[12] = Stability in phosphate buffer at pH 4 assessed as half life at 30 ug/ml measured for 24 hrs by analytical HPLC analysis; type: physicochemical; details: dose 30 µg/ml
[13] = Stability in phosphate buffer at pH 9 assessed as half life at 30 ug/ml measured for 24 hrs by analytical HPLC analysis; type: physicochemical; details: dose 30 µg/ml
MCF7 [14] = experiment: Antiproliferative activity against human MCF7 cells assessed as inhibition of cell growth incubated for 72 hrs by SRB assay; type: functional
HT-29 [15] = experiment: Antiproliferative activity against human HT-29 cells assessed as inhibition of cell growth incubated for 72 hrs by SRB assay; type: functional; in short: as §3
HL-60 [16] = experiment: Antiproliferative activity against human HL-60 cells assessed as inhibition of cell growth incubated for 72 hrs by SRB assay; type: functional
[17] = system: Panel NCI-60 (60 carcinoma cell lines); experiment: Antiproliferative activity against human panel NCI-60 (60 carcinoma cell lines) incubated for 72 hrs by SRB assay; type: functional; details: read-out: LC50 (the source's name)
MCF7 [18] = experiment: Induction of cell cycle arrest in human MCF7 cells assessed as accumulation of cells at G2/M phase at 0.5 uM incubated for 24 hrs by RNase/PI staining based flow cytometry analysis (reference value: 24%); type: functional
MCF7 [19] = experiment: Induction of cell cycle arrest in human MCF7 cells assessed as accumulation of cells at sub-G1 phase at 0.5 uM incubated for 72 hrs by RNase/PI staining based flow cytometry analysis (reference value: 4%); type: functional
HT-29 [20] = experiment: Induction of apoptosis in human HT-29 cells assessed as decrease in Mcl-1 protein expression at 0.1 to 1 uM incubated for 48 hrs by Western blot analysis; type: functional, cell-based; details: dose 0.1-1 µM
In short: (§5)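 HT-29 seeded at 1 × 10⁵ cells per T25 flask; left untreated, given vehicle (0.1% EtOH v/v) or compound at 0.1 or 1 µM for 48 h. Whole-cell lysates in RIPA with protease/phosphatase inhibitors, equal protein (BCA) on 12% SDS-PAGE, PVDF; probed for Mcl-1, PARP, Bax (1:1000), HRP secondary, ECL detection, GAPDH loading control; three independent occasions.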

HT-29 [21] = experiment: Induction of apoptosis in human HT-29 cells assessed as upregulation of Bax protein expression at 0.1 to 1 uM incubated for 48 hrs by Western blot analysis; type: functional, cell-based; details: dose 0.1-1 µM; in short: as §5
HT-29 [22] = experiment: Induction of apoptosis in human HT-29 cells assessed as increase in PARP cleavage at 0.1 uM incubated for 48 hrs by Western blot analysis; type: functional, cell-based; in short: as §5
Tubulin (Homo sapiens) [23] = target: T1, Tubulin (Homo sapiens); experiment: Induction of microtubule disruption in human MCF7 cells assessed as inhibition of microtubule formation at 0.5 uM incubated for 16 hrs by immunofluorescence based confocal microscopic analysis; type: cell-based
In short: (§6)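 MCF-7 seeded at 1 × 10⁵ cells/mL on chamber slides, treated 16 h with vehicle (1% ethanol v/v), CA-4 (0.1 µM) or compounds (0.5 µM). Paraformaldehyde fixation (4%, 20 min), Triton X-100 permeabilisation, BSA block, anti-α-tubulin-FITC (DM1A) plus Alexa Fluor 488, DAPI mounting; confocal imaging with identical settings per experiment; three independent occasions.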

Tubulin (Homo sapiens) [24] = target: T1, Tubulin (Homo sapiens); experiment: Induction of microtubule disruption in human MCF7 cells assessed as shrunken spindle shaped microtubule formation at 0.5 uM incubated for 16 hrs by immunofluorescence based confocal microscopic analysis; type: cell-based; in short: as §6
Tubulin (Homo sapiens) [25] = target: T1, Tubulin (Homo sapiens); experiment: Induction of microtubule disruption in human MCF7 cells assessed as depolymerization of microtubules at 0.5 uM incubated for 16 hrs by immunofluorescence based confocal microscopic analysis; type: cell-based; in short: as §6
HT-29 [26] = experiment: Induction of cell cycle arrest in human HT-29 cells assessed as accumulation of cells at G0/G1 phase at 1 uM incubated for 24 hrs by RAase A/PI staining based flow cytometry analysis (reference value: 57%); type: functional
HT-29 [27] = experiment: Induction of cell cycle arrest in human HT-29 cells assessed as accumulation of cells at G2/M phase at 1 uM incubated for 24 hrs by RAase A/PI staining based flow cytometry analysis (reference value: 16%); type: functional
HT-29 [28] = experiment: Induction of cell cycle arrest in human HT-29 cells assessed as accumulation of cells at G0/G1 phase at 1 uM incubated for 24 hrs in presence of 2,3-bis(amino((2aminophenyl)thio)methylene)succinonitrile by RAase A/PI staining based flow cytometry analysis (reference value: 57%); type: functional
HT-29 [29] = experiment: Induction of cell cycle arrest in human HT-29 cells assessed as accumulation of cells at G2/M phase at 1 uM incubated for 24 hrs in presence of 2,3-bis(amino((2-aminophenyl)thio)methylene)succinonitrile by RAase A/PI staining based flow cytometry analysis (reference value: 16%); type: functional
Tubulin (Homo sapiens) [30] = target: T1, Tubulin (Homo sapiens); experiment: Induction of microtubule disruption in human HT-29 cells assessed as effect on microtubule organization at 1 uM incubated for 16 hrs by immunofluorescence based confocal microscopic analysis; type: cell-based
[31] = target: Tubulin beta (Homo sapiens) (UniProt P68371+Q9H4B7+Q13509+P04350+Q3ZCM7+P07437+Q13885+Q9BVA1+Q9BUF5+A6NNZ2); experiment: Binding affinity to colchicine binding site of beta-tubulin in human MCF7 cells assessed as inhibition of beta-tubulin-EBI adduct formation at 10 uM pretreated for 2 hrs followed by EBI addition and measured after 1.5 hrs by Western blot analysis; type: cell-based; details: time 3.5 hrs
In short: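 Cells seeded at 5 × 10⁴/well, grown overnight, treated with vehicle (0.1% ethanol v/v) or compound (10 µM) for 2 h, then EBI (100 µM) added for 1.5 h. Cells washed with ice-cold PBS, lysed in Laemmli buffer, run on SDS-PAGE, blotted and probed for β-tubulin to detect the faster-migrating β-tubulin–EBI adduct; GAPDH reprobe for loading; three independent experiments.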

Structure (SMILES) | IC50 (MCF7 [2]) | IC50 (HL-60 [3]) | IC50 (HT-29 [4]) | further results
COc1ccc(C2C(c3ccccc3)C(=O)N2c2cc(OC)c(OC)c(OC)c2)cc1 (mixture of isomers) | 15 nM | 24 nM | 22 nM | Activity (HT-29 [1]): 19%; Activity (HT-29 [5]): 50%; Activity (HT-29 [6]): Active; Activity (HT-29 [7]): Active; Activity (Tubulin (Homo sapiens) [8]): Active; Activity (Tubulin (Homo sapiens) [9]): Active
COc1ccc(C2C(Cl)C(=O)N2c2cc(OC)c(OC)c(OC)c2)cc1 (racemic) | 56 nM | 161 nM | 135 nM | 
C=CC1C(=O)N(c2cc(OC)c(OC)c(OC)c2)C1c1ccc(SC)cc1 (racemic) | 51 nM | 61 nM | 113 nM | fold change (FC) (Tubulin (Bos taurus)): 3.4
CCOc1ccc(C2C(Oc3ccccc3)C(=O)N2c2cc(OC)c(OC)c(OC)c2)cc1 (racemic) | 69 nM | 494 nM | 388 nM | 
CCOc1ccc(C2C(Cl)C(=O)N2c2cc(OC)c(OC)c(OC)c2)cc1 (racemic) | 87 nM | 209 nM | 203 nM | 
CCOc1ccc(C2N(c3cc(OC)c(OC)c(OC)c3)C(=O)C2(Cl)Cl)cc1 (racemic) | 270 nM | 182 nM | 325 nM | 
COc1cc(N2C(=O)C(Cl)C2c2ccc(SC)cc2)cc(OC)c1OC (racemic) | 73 nM | 522 nM | 137 nM | inhibition [10]: Active; fold change (FC) (Tubulin (Bos taurus)): 2
C=CC1C(=O)N(c2cc(OC)c(OC)c(OC)c2)C1c1ccc(OC)cc1 (racemic) | 17 nM | 33 nM | 10 nM | 
COc1cc(N2C(=O)C(c3ccccc3)C2c2ccc(SC)cc2)cc(OC)c1OC (racemic) | 65 nM | 59 nM | 56 nM | half-life at 30 ug/ml [11]: 15 h; half-life at 30 ug/ml [12]: 10 h; half-life at 30 ug/ml [13]: 8 h; inhibition [10]: Active; GI50 (MCF7 [14]): 35 nM; GI50 (HT-29 [15]): 32 nM; GI50 (HL-60 [16]): 23 nM; CC50 [17]: > 100000 nM; Activity (MCF7 [18]): 65%; Activity (MCF7 [19]): 11%; Activity (HT-29 [20]): Active; Activity (HT-29 [21]): Active; Activity (HT-29 [22]): Active; fold change (FC) (Tubulin (Bos taurus)): 3.4; Activity (Tubulin (Homo sapiens) [23]): Active; Activity (Tubulin (Homo sapiens) [24]): Active; Activity (Tubulin (Homo sapiens) [25]): Active
C=CC1C(=O)N(c2cc(OC)c(OC)c(OC)c2)C1c1ccc(OCC)cc1 (racemic) | 14 nM | 35 nM | 97 nM | 
COc1ccc(C2N(c3cc(OC)c(OC)c(OC)c3)C(=O)C2(Cl)Cl)cc1 (racemic) | 133 nM | 144 nM | 271 nM | 
CCOc1ccc(C2C(c3ccccc3)C(=O)N2c2cc(OC)c(OC)c(OC)c2)cc1 (racemic) | 50 nM | 74 nM | 75 nM | 
COc1ccc([C@@H]2[C@@H](Oc3ccccc3)C(=O)N2c2cc(OC)c(OC)c(OC)c2)cc1O (relative stereo) | 23 nM | 7 nM | 692 nM | 
COc1ccc(/C=C\c2cc(OC)c(OC)c(OC)c2)cc1O [COMBRETASTATIN A4] | 3.5 nM | 1.9 nM | 4160 nM | Activity (HT-29 [26]): 52%; Activity (HT-29 [27]): 15%; Activity (HT-29 [28]): 14%; Activity (HT-29 [29]): 50%; fold change (FC) (Tubulin (Bos taurus)): 2; Activity (Tubulin (Homo sapiens) [30]): inactive; inhibition [31]: Active
